Reference: ChEMBL document CHEMBL1150579, “Anti-lipid-peroxidative principles from Tournefortia sarmentosa” (J Nat Prod, 2002)

Assays:
[1] = Antioxidant activity against Cu2+-induced lipid peroxidation in human plasma LDL preincubated for 1 hr before Cu2+ challenge relative to probucol; assay type: functional, cell-free
Procedure, shortened: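 Same Cu2+-induced human LDL assay as above, with 1 h compound preincubation, 10 µM CuSO4 for 2 h at 37 °C, and conjugated dienes read at 232 nm. Probucol (10 µM, in 10% ethanol) was the positive control, with its potency set at 1.0. Relative potency = IC50(probucol)/IC50(compound).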

[2] = Antioxidant activity against Cu2+-induced lipid peroxidation in human plasma LDL preincubated for 1 hr before Cu2+ challenge; assay type: functional, cell-free
Procedure, shortened: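 LDL from fasting plasma of healthy adult men not taking vitamin supplements. LDL was preincubated with compound at 37 °C for 1 h. Oxidation was started with CuSO4 (final 10 µM) and run for 2 h at 37 °C, shaken at 120 rpm. Conjugated dienes in the supernatant were read at 232 nm. IC50 is the concentration giving 50% inhibition of diene formation, taken from concentration curves.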

SMILES: O=C(/C=C/c1ccc(O)c2c1[C@H](C(=O)O)[C@@H](c1ccc(O)c(O)c1)O2)O[C@H](Cc1ccc(O)c(O)c1)C(=O)O [LITHOSPERMIC ACID]
- Activity [1]: 4.3
- IC50 [2]: 1 µM

SMILES: CCOC(=O)/C=C/c1ccc(O)c2c1C=Cc1cc(O)c(O)cc1O2 [TOURNEFOLIC ACID B ETHYL ESTER]
- Activity [1]: 8.6
- IC50 [2]: 0.51 µM

SMILES: O=C(/C=C/c1ccc(O)c2c1C=Cc1cc(O)c(O)cc1O2)O[C@H](Cc1ccc(O)c(O)c1)C(=O)O [ISOSALVIANOLIC ACID C]
- Activity [1]: 1.6
- IC50 [2]: 2.72 µM

SMILES: O=C(/C=C/c1ccc(O)c(O)c1)O[C@H](Cc1ccc(O)c(O)c1)C(=O)O [ROSMARINIC ACID]
- Activity [1]: 2.2
- IC50 [2]: 1.81 µM

SMILES: O=C(O)/C=C/c1ccc(O)c(O)c1/C=C/c1ccc(O)c(O)c1 [SALVIANOLIC ACID F]
- Activity [1]: 0.8
- IC50 [2]: 5.44 µM

SMILES: CC(C)(Sc1cc(C(C)(C)C)c(O)c(C(C)(C)C)c1)Sc1cc(C(C)(C)C)c(O)c(C(C)(C)C)c1 [PROBUCOL]
- IC50 [2]: 4.3 µM

SMILES: O=C(O)/C=C/c1ccc(O)c2c1C=Cc1cc(O)c(O)cc1O2 [TOURNEFOLIC ACID B]
- Activity [1]: 1.9
- IC50 [2]: 2.32 µM

SMILES: O=C(O)/C=C/c1ccc(O)c2oc(-c3ccc(O)c(O)c3)cc12 [TOURNEFOLIC ACID A]
- Activity [1]: 1.1
- IC50 [2]: 4.81 µM

SMILES: O=Cc1ccc(O)c2oc(-c3ccc(O)c(O)c3)cc12 [TOURNEFOLAL]
- Activity [1]: 1.09
- IC50 [2]: 4.7 µM

SMILES: O=C(/C=C/c1ccc(O)c(O)c1/C=C/c1ccc(O)c(O)c1)O[C@H](Cc1ccc(O)c(O)c1)C(=O)O [SALVIANOLIC ACID A]
- Activity [1]: 7.3
- IC50 [2]: 0.59 µM
